In ChEMBL document CHEMBL1127562, “N-substituted spirosuccinimide, spiropyridazine, spiroazetidine, and acetic acid aldose reductase inhibitors derived from isoquinoline-1,3-diones. 2” (J Med Chem, 1994) one finds inhibition and Inhibition data, which are given here for 18 compounds.

Calls of active or inactive are those of the source. The rule behind the calls is not given here.

The first test addresses Aldo-keto reductase family 1 member B1 (Bos taurus) (UniProt P16116). Kind of test: Inhibition of aldose reductase activity in partially purified bovine lens preparation at 10e-5 M.
Details: not given
Summed up:
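Partially purified bovine lens aldose reductase. Reduction of DL-glyceraldehyde substrate followed spectrophotometrically. Activity expressed as average inhibition at the tested concentrations, 1×10^-5, 1×10^-6, 1×10^-7 and 4×10^-6 M as printed; IC50 in M where given.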
Consider `CN1C(=O)CC2(C1=O)C(=O)N(Cc1ccc(C(F)(F)F)cc1)C(=O)c1ccccc12` (centres undefined), for which the inhibition result was “inactive”.

In the case of `CC1(CC(=O)O)C(=O)N(Cc2ccc(Cl)c(Cl)c2)C(=O)c2ccccc21` (centres undefined), the inhibition turned out to be 45%.

`O=C(O)CC1C(=O)N(Cc2ccc(C(F)(F)F)cc2)C(=O)c2ccccc21` (centres undefined) came in with an inhibition of 43%.

`CN1C(=O)CC2(C1=O)C(=O)N(Cc1ccc(Br)cc1F)C(=O)c1ccccc12` (centres undefined): the inhibition entry is “inactive”.

`CNC(=O)CC1C(=O)N(Cc2ccc(Br)cc2F)C(=O)c2ccccc21` (centres undefined): the inhibition is 62%.

`CCNC(=O)CC1C(=O)N(Cc2ccc(Br)cc2F)C(=O)c2ccc(F)cc21` (centres undefined) registered an inhibition of 80%.

As for `CN1C(=O)CC2(C1=O)C(=O)N(Cc1cccc(C(F)(F)F)c1)C(=O)c1ccccc12` (centres undefined), the inhibition entry was “inactive”.

For `CN1NC(=O)C2(CC1=O)C(=O)N(Cc1ccc(Br)cc1F)C(=O)c1ccccc12` (centres undefined), the inhibition result is “inactive”.

In the case of `CCN1C(=O)CC2(C1=O)C(=O)N(Cc1nc3cc(C(F)(F)F)ccc3s1)C(=O)c1ccc(F)cc12` (centres undefined), the inhibition entry was “inactive”.

`COC(=O)NC(=O)CC1C(=O)N(C)C(=O)c2cc(Br)c(OC)cc21` (centres undefined) came in with an inhibition of 29%.

For the compound `CCN1C(=O)CC2(C1=O)C(=O)N(Cc1ccc(Br)cc1F)C(=O)c1ccc(F)cc12` (centres undefined), the inhibition entry is “inactive”.

The subject of a further test is Rattus norvegicus. Briefly: Tested for in vivo inhibition of galactitol accumulation in the sciatic nerve of galactose-fed rats at the dose of 24.9 (mg/kg/day). Type of test: functional.
Details: not given
The method, boiled down: (§1)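 Rats were given a 20% galactose diet for 4 days, with the test compound administered in the diet. Sciatic nerve galactitol accumulation was measured, and activity is given as % inhibition at the stated daily dose (mg/kg/day). Values are mean ± SEM, n = 6 animals; p < 0.01 unless indicated. NS means no significant inhibition of polyol accumulation.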
For `O=C(O)CC1C(=O)N(Cc2ccc(Br)cc2F)C(=O)c2ccc(F)cc21` (centres undefined), the Inhibition stood at 47%.

`CN1C(=O)CC2(C1=O)C(=O)N(Cc1cccc(C(F)(F)F)c1)C(=O)c1ccccc12` (centres undefined) showed an Inhibition of 28%.

The subject of a further test is Rattus norvegicus. Briefly: Tested for in vivo inhibition of galactitol accumulation in the lens of galactose-fed rats at the dose of 98 (mg/kg/day); NS=Not significant. Type of test: functional, organism-based. To be noted: Lens of camera-type eye. Summed up:
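Galactosemic rats were fed 20% galactose for 4 days, with the compound mixed into the diet. […] galactitol accumulation was measured, and activity is given as % inhibition at the stated daily dose (mg/kg/day). Values are mean ± SEM of six animals; p < 0.01 unless indicated. NS means no significant inhibition of polyol accumulation.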
For `O=C(O)CC1C(=O)N(Cc2ccc(Cl)c(Cl)c2)C(=O)c2ccccc21` (centres undefined), the inhibition result is “inactive”.

A further test has as its system Rattus norvegicus. Briefly: Tested for in vivo inhibition of galactitol accumulation in the lens of galactose-fed rats at the dose of 24.9 (mg/kg/day); NS=Not significant. The test is classed as functional, organism-based. To be noted: Lens of camera-type eye.
With `O=C(O)CC1C(=O)N(Cc2ccc(Br)cc2F)C(=O)c2ccc(F)cc21` (centres undefined), the inhibition result was “inactive”.

Regarding `O=C1Cc2c(n(Cc3ccc(Br)cc3F)c(=O)c3ccccc23)O1`, the inhibition result is “inactive”.

The subject of a further test is Rattus norvegicus. Kind of test: Tested for in vivo inhibition of galactitol accumulation in the sciatic nerve of galactose-fed rats at the dose of 98 (mg/kg/day); NS=Not significant. Type of test: functional, organism-based.
Details: not given
Summed up: (§2)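 Rats fed a 20% galactose diet for 4 days, with test compound given in the diet at the stated daily dose (mg/kg/day). Read-out is inhibition of galactitol (polyol) accumulation in sciatic nerve. Values are % inhibition, mean ± SEM of six animals; p < 0.01 unless marked (some p < 0.05). NS = no significant inhibition of polyol accumulation. Tolrestat was the reference standard.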
`O=C(O)CC1C(=O)N(Cc2ccc(Cl)c(Cl)c2)C(=O)c2ccccc21` (centres undefined): the inhibition result is “inactive”.

For the next test, the system named is Rattus norvegicus. Briefly: Tested for in vivo inhibition of galactitol accumulation in the lens of galactose-fed rats at the dose of 25.1 (mg/kg/day); NS=Not significant. As to conditions: Lens of camera-type eye. Type of test: functional, organism-based.
Regarding `CCNC(=O)CC1C(=O)N(Cc2ccc(Br)cc2F)C(=O)c2ccc(F)cc21` (centres undefined), the inhibition result is “inactive”.

For a further test, the system named is Rattus norvegicus. Kind of test: Tested for in vivo inhibition of galactitol accumulation in the sciatic nerve of galactose-fed rats at the dose of 26.1 (mg/kg/day); NS=Not significant. Type of test: functional, organism-based.
Details: not given
The method, boiled down: as §1
In the case of `O=C(O)CC1C(=O)N(Cc2ccc(Br)cc2F)C(=O)c2cc(Cl)ccc21` (centres undefined), the inhibition result was “inactive”.

The subject of a further test is Rattus norvegicus. Briefly: Tested for in vivo inhibition of galactitol accumulation in the sciatic nerve of galactose-fed rats at the dose of 1.1 (mg/kg/day).
Details: not given
The test is classed as functional. Summed up: as §1
`CN1C(=O)CC2(C1=O)C(=O)N(Cc1ccc(Br)cc1F)C(=O)c1ccccc12` (centres undefined) showed an Inhibition of 76%.

A further test relates to Rattus norvegicus. Briefly: Tested for in vivo inhibition of galactitol accumulation in the sciatic nerve of galactose-fed rats at the dose of 25.1 (mg/kg/day); NS=Not significant. The test is classed as functional, organism-based.
Details: not given
The method, boiled down:
as §1
For the compound `CN1C(=O)CC2(C1=O)C(=O)N(Cc1ccc(C(F)(F)F)cc1)C(=O)c1ccccc12` (centres undefined), the inhibition entry was “inactive”.

Take `CCNC(=O)CC1C(=O)N(Cc2ccc(Br)cc2F)C(=O)c2ccc(F)cc21` (centres undefined): the inhibition result is “inactive”.

For a further test, the system named is Rattus norvegicus. Briefly: Tested for in vivo inhibition of galactitol accumulation in the sciatic nerve of galactose-fed rats at the dose of 24.9 (mg/kg/day); NS=Not significant.
Details: not given
The test is classed as functional, organism-based. The method, boiled down:
as §1
On to `O=C1Cc2c(n(Cc3ccc(Br)cc3F)c(=O)c3ccccc23)O1`, for which the inhibition entry is “inactive”.

Another test relates to Rattus norvegicus. Kind of test: Tested for in vivo inhibition of galactitol accumulation in the sciatic nerve of galactose-fed rats at the dose of 55 (mg/kg/day); NS=Not significant.
Details: not given
Type of test: functional, organism-based. Summed up: as §2
On to `O=C(O)CN1C(=O)c2ccccc2C(Cc2ccc(Br)cc2F)C1=O` (centres undefined), for which the inhibition entry was “inactive”.

As for `CN1NC(=O)C2(CC1=O)C(=O)N(Cc1ccc(Br)cc1F)C(=O)c1ccccc12` (centres undefined), the inhibition entry is “inactive”.

As to `O=C1CC2(N1)C(=O)N(Cc1ccc(Br)cc1F)C(=O)c1ccccc12` (centres undefined), the inhibition result is “inactive”.

The target in the next test is Aldo-keto reductase family 1 member B1 (Bos taurus) (UniProt P16116). Kind of test: Inhibition of aldose reductase activity in partially purified bovine lens preparation at 4*10 e-8 M.
Details: not given
In the case of `O=C(O)CC1C(=O)N(Cc2ccc(Br)cc2F)C(=O)c2cc(F)ccc21` (centres undefined), the inhibition was 42%.

Take `O=C(O)CC1C(=O)N(Cc2ccc(Br)cc2F)C(=O)c2ccc(F)cc21` (centres undefined): the inhibition is 80%.

Turning to `O=C1Cc2c(n(Cc3ccc(Br)cc3F)c(=O)c3ccccc23)O1`, the inhibition was found to be 32%.

`O=C(O)CC1C(=O)N(Cc2ccc(Br)cc2F)C(=O)c2cc(Cl)ccc21` (centres undefined) gave an inhibition of 30%.

For `O=C(O)CC1C(=O)N(Cc2ccc(Cl)c(Cl)c2)C(=O)c2ccccc21` (centres undefined), the inhibition came to 58%.

The test system of a further test is Rattus norvegicus. Briefly: Tested for in vivo inhibition of galactitol accumulation in the lens of galactose-fed rats at the dose of 26.1 (mg/kg/day); NS=Not significant. Type of test: functional, organism-based. To be noted: Lens of camera-type eye.
Regarding `O=C(O)CC1C(=O)N(Cc2ccc(Br)cc2F)C(=O)c2cc(Cl)ccc21` (centres undefined), the inhibition result is “inactive”.

Another test concerns Rattus norvegicus. Kind of test: Tested for in vivo inhibition of galactitol accumulation in the lens of galactose-fed rats at the dose of 55 (mg/kg/day); NS=Not significant. Type of test: functional, organism-based. As to conditions: Lens of camera-type eye.
Consider `O=C(O)CN1C(=O)c2ccccc2C(Cc2ccc(Br)cc2F)C1=O` (centres undefined), for which the inhibition entry is “inactive”.

Take `O=C1CC2(N1)C(=O)N(Cc1ccc(Br)cc1F)C(=O)c1ccccc12` (centres undefined): the inhibition result is “inactive”.
